High-throughput results as filed in PubChem BioAssay.
The list is not random: actives were taken first. Their share in the collection is about 2.2%.
CCR6 antagonist: antagonists of human CCR6 receptor; P51684; CHO-K1 CCR6 PathHunter beta-arrestin, luminescence, CCL20-stimulated; inhibition, % at 20 µM; 340,000 compounds, 0.49% hits; AID 493098;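 active means compounds whose inhibition of the agonist-driven luminescence signal at 20 µM reaches about 50%, limit read from the data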;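 further: cells stimulated with CCL20 at 14 nM final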
EBI2 antag: blocks human EBI2 receptor beta-arrestin signaling; P32249; EBI2 beta-arrestin recruitment, luminescence, 7a,25-OHC stimulated; inhibition, % at 5 µM; 360,000 compounds, 0.81% hits; AID 651636; in the data active means inhibition above about 38%;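 further: enzyme fragment complementation signal reports receptor beta-arrestin coupling in cells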
Target sequence (P32249 whole entry, looked up, the tested form may be a part): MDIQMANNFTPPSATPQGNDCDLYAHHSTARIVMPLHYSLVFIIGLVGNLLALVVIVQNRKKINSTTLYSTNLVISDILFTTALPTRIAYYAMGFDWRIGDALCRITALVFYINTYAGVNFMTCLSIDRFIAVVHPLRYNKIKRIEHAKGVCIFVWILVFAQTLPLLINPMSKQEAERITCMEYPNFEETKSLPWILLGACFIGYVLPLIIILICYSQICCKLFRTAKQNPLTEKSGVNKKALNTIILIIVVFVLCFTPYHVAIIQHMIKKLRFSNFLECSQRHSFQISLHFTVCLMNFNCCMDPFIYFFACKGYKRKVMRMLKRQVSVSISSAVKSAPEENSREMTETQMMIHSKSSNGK
APJ antagonist: APJ receptor antagonism | P35414 | CHO-K1 APJ beta-arrestin complementation, luminescence | inhibition, % at 20 µM | 330,000 compounds, 0.32% hits;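 active means inhibition above about 40% at 20 µM, limit read from the data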;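 further: cells challenged with 10 nM apelin-13 agonist together with compound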
Target sequence (P35414 whole entry, looked up): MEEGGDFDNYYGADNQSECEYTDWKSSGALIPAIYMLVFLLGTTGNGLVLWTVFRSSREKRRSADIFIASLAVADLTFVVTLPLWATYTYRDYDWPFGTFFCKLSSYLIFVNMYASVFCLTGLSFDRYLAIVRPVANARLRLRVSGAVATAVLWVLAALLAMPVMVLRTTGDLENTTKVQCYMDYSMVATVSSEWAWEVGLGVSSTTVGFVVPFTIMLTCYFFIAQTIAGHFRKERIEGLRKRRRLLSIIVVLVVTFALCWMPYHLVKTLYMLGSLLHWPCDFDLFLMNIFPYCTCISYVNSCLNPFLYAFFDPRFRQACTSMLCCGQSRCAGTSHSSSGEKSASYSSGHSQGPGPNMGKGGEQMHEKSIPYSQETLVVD
CXCR6 inh: inhibitors of human CXCR6 receptor; O00574; 360,000 compounds, 0.36% hits; inhibition, % at 20 µM; CHO-K1 PathHunter CXCR6 beta-arrestin, luminescence; in the data active means inhibition above about 34%, passing the limit was not always enough;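 further: antagonist mode with CXCL16 agonist at 10 nM final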
m5-HT2A agonist: mouse HTR2A agonism via beta-arrestin recruitment | CHO-K1 mHTR2A beta-arrestin complementation, luminescence; percent of 30 µM serotonin response | AID 624169 | P35363 | activation, % at 7.6 µM | 360,000 compounds, 0.66% hits;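 active means activation above a run cutoff, the mean activation of all tested compounds plus 3 SD, cut at about 14% in these data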
APJ ag: APJ receptor agonism; P35414; CHO-K1 APJ PathHunter beta-arrestin, luminescence; 0% DMSO wells, 100% apelin; activation, % at 20 µM; 330,000 compounds, 0.11% hits; AID 2520;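 active means activation more than six SD over the plate average, tested at 20 µM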
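Assay system: CHO-K1 APJ beta-arrestin complementation cell line / Compound: single test compound dose, 20 µM final, 1% DMSO / Times: overnight seeding, 90 min compound at 25 °C, 1 h detection / Technique: beta-gal luminescence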
OPRM1 ag: OPRM1 agonism in mouse HTR2A counterscreen | activation, % at 9.3 µM | U2OS OPRM1 beta-arrestin PathHunter, luminescence; DMSO 0%, DAMGO 9.3 µM 100% | 2,300 compounds, 5.3% hits | shares compounds with m5-HT2A agonist;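 active means mean activation above the mean of DMSO-only wells plus 3 SD, cut at about 0.5% in these data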
HTR2A ag conf: confirmation of mouse HTR2A serotonin receptor agonists. shares compounds with m5-HT2A agonist. CHO-K1 PathHunter beta-arrestin recruitment, luminescence; DMSO 0%, 30 µM serotonin 100%. activation, % at 7.6 µM. 2,300 compounds, 19% hits;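 active means mean activation across triplicates above the hit threshold derived in the original primary screen, cut at about 15% in these data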
Large screens that a line does not name were inactive (follow-up assays come after a bar, where shown).

Cc1cc(C)c2cc(CN(CCN3CCCC3)C(=O)Nc3ccc(F)cc3)c(=O)[nH]c2c1	m5-HT2A agonist 20 | OPRM1 ag inactive | HTR2A ag conf inactive
CC1=C(C(=O)N2CCCCCC2)CC(CC(=O)NC2CCCC2)C(=O)N1Cc1ccc(C(C)(C)C)cc1 (stereo not given)	m5-HT2A agonist 14.7 (no result: CCR6 antagonist, APJ antagonist, APJ ag) | OPRM1 ag inactive | HTR2A ag conf inactive
COc1ccc(-c2nnc(SCc3nnc(-c4ccccc4)o3)n2-c2ccccc2)cc1	none
CS(=O)(=O)c1ccc(Nc2nc(C(N)Cc3ccc(Cl)cc3)cs2)cc1 (stereo not given)	none (no result: CCR6 antagonist, APJ antagonist, APJ ag)
CN1CCN(C(=O)CN2C(=O)COc3ccc(S(=O)(=O)N4CCOCC4)cc32)CC1	m5-HT2A agonist 18.3 | OPRM1 ag inactive | HTR2A ag conf inactive
COc1cccc(-c2cnc3c(NC(C)=O)cc(-c4ccsc4)cn23)c1	none (no result: CCR6 antagonist, APJ antagonist, APJ ag)
CCOCCC(=O)Nc1ccc2c(c1)c(=O)n(C)n2CC=C(C)C	none (no result: CCR6 antagonist, APJ antagonist, APJ ag)
O=C(c1ccc(-n2cncn2)c([N+](=O)[O-])c1)N1CCN(S(=O)(=O)c2c(F)cccc2F)CC1	m5-HT2A agonist 15.9 | OPRM1 ag inactive | HTR2A ag conf inactive
COc1ccc(S(=O)(=O)N2c3ccccc3NC(=O)CC2C)cc1 (stereo not given)	m5-HT2A agonist 19.0 | OPRM1 ag inactive | HTR2A ag conf inactive
Cc1csc(=O)n1CC(=O)OCc1nnc(-c2ccccc2)o1	m5-HT2A agonist 21.1 | OPRM1 ag inactive | HTR2A ag conf inactive
COC(=O)c1cc(OC)c(OC)cc1NC(=O)CSCc1c(C)noc1C	m5-HT2A agonist 15.8 | OPRM1 ag inactive | HTR2A ag conf inactive
C#CCn1c(-c2cccs2)nc2ccccc21	m5-HT2A agonist 22.3 | OPRM1 ag inactive | HTR2A ag conf inactive
C=CCc1ccccc1OCCn1ccnc1	m5-HT2A agonist 15.2 | OPRM1 ag inactive | HTR2A ag conf inactive
CSc1ccc(/C=C/C(=O)OCC(=O)N2CCN(S(=O)(=O)c3ccc(C)cc3C)CC2)cc1	m5-HT2A agonist 23.6 | OPRM1 ag inactive | HTR2A ag conf inactive
COc1ccc(OC)c2c1C(=O)c1ccccc1C2=O	none (no result: EBI2 antag, CXCR6 inh, m5-HT2A agonist)
O=C(CSc1n[nH]c(-c2ccco2)n1)Nc1sc2c(c1C(=O)Nc1ccccc1)CCCC2	m5-HT2A agonist 16.3 | OPRM1 ag inactive | HTR2A ag conf 18.1
CC1(c2nnnn2C2CCCC2)CCC(=O)N1c1ccc2c(c1)OCCO2 (stereo not given)	none (no result: CCR6 antagonist, APJ antagonist, CXCR6 inh, APJ ag)
CC(O)(c1ccc(F)c(F)c1)c1nc(-c2ccncc2)cs1 (stereo not given)	none (no result: CCR6 antagonist, APJ antagonist, APJ ag)
Cc1ccc(N=Nc2c(N)[nH]n3c(=O)cc(C)nc23)cc1	none (no result: APJ antagonist, APJ ag)
COCCNc1nc(Nc2ccc(Cl)cc2F)c2sccc2n1	none (no result: CCR6 antagonist, APJ antagonist, APJ ag)
Cc1nc(SCC(=O)NCCc2ccc(Cl)cc2)nc(C)c1C	m5-HT2A agonist 15.5 | OPRM1 ag inactive | HTR2A ag conf inactive
O=C(OCc1ccccc1)c1c(-c2ccccc2)oc2c1C(OCCO)CCC2 (stereo not given)	none (no result: CCR6 antagonist, APJ antagonist, APJ ag)
CC(C)CC1Nc2ncnc(N3CCN(c4ccccc4)CC3)c2N(Cc2ccccc2)C1=O (stereo not given)	none
Cc1ccc(NC(=O)c2cccc(S(=O)(=O)Nc3c(C)n(C)n(-c4ccccc4)c3=O)c2)cc1C	none (no result: EBI2 antag, APJ antagonist, CXCR6 inh, m5-HT2A agonist, APJ ag)
Cc1cc(Cl)cc(C)c1OCCNCc1ccccc1	m5-HT2A agonist 21 | OPRM1 ag inactive | HTR2A ag conf inactive
COc1cc(Br)cc(/C=C/c2ccc3cccc(O)c3n2)c1O	none
COc1ccc2nc(C)cc(SCC(=O)N/N=C/c3ccc(O)c(O)c3)c2c1	none
CCCCCCCCN1C(=O)[C@H](CC(=O)NCC2CCCCC2)C[C@@]2(C(=O)OCC)CCC=C12	none (no result: CCR6 antagonist, APJ antagonist, CXCR6 inh, APJ ag)
CC1CC(C)CN(C(=O)c2ccc3nc[nH]c3c2)C1 (stereo not given)	m5-HT2A agonist 15.8 | OPRM1 ag inactive | HTR2A ag conf inactive
CCC(C(=O)OC)n1cnc2scc(-c3ccc(C)c(C)c3)c2c1=O (stereo not given)	none
CC(=O)c1cccc([N+](=O)[O-])c1	none
O=C(c1cc2ccccc2o1)N1CCOCC1	none
Nc1cccc2c1C(=O)N(C(=O)c1ccco1)C2=O	none
CCN(CC(=O)Nc1c(F)cccc1F)C(=O)c1ccc(N2CCCCC2)c([N+](=O)[O-])c1	m5-HT2A agonist 15 | OPRM1 ag 0.7 | HTR2A ag conf inactive
O=C(NCCN1CCN(c2ccccc2)CC1)C1CCN(S(=O)(=O)c2cccs2)CC1	none (no result: APJ antagonist, APJ ag)
CCCCCOC(=O)C1=C(C)Nc2nnnn2C1c1ccccc1Cl (stereo not given)	m5-HT2A agonist 19.3 | OPRM1 ag 0.5 | HTR2A ag conf inactive
CN(C)C(=O)c1ccc(NC(=O)COC(=O)C2=COCCO2)cc1	m5-HT2A agonist 18.1 | OPRM1 ag inactive | HTR2A ag conf inactive
CC(C)(C)NC(=O)CN(C(=O)CNC(=O)c1cccs1)c1ccccc1F	m5-HT2A agonist 16.1 | OPRM1 ag inactive | HTR2A ag conf inactive
Nc1c(C(=O)Nc2cccc(F)c2)nnn1-c1ccc2c(c1)OCCO2	m5-HT2A agonist 15.0 | OPRM1 ag inactive | HTR2A ag conf inactive
Cc1nc2c(-c3ccccc3)c(C)[nH]n2c(=O)c1Cc1ccccc1	m5-HT2A agonist 59 | OPRM1 ag inactive | HTR2A ag conf 33
O=C1Nc2ccccc2-n2nnnc2C1N1CCN(C(=O)C2CCCO2)CC1 (stereo not given)	none (no result: CCR6 antagonist, APJ antagonist, CXCR6 inh, APJ ag)
CC(CCc1ccccc1)NC(=O)c1ccccc1Cl (stereo not given)	m5-HT2A agonist 24.4 | OPRM1 ag inactive | HTR2A ag conf inactive
O=C(O)c1ccccc1N/N=C\c1ccnc2ccccc12	m5-HT2A agonist 14 | OPRM1 ag inactive | HTR2A ag conf inactive
O=C(CSc1ccccc1)NCc1ccco1	m5-HT2A agonist 15.3 | OPRM1 ag inactive | HTR2A ag conf inactive
CCc1ccc(C(=O)NNc2ccc(F)cc2)cc1	none
Cc1ccc(-n2nnnc2CCl)cc1	none (no result: APJ antagonist, APJ ag)
O=C(Nc1ccc2c(c1)OCO2)c1cc(C2CCCCN2C(=O)c2ccccc2)on1 (stereo not given)	none (no result: CCR6 antagonist, APJ antagonist, APJ ag)
Cc1[nH]c2ccccc2c1C(=O)C(=O)NCc1nnnn1-c1ccc(F)c(F)c1	none (no result: CCR6 antagonist, APJ antagonist, APJ ag)
Cc1cc(Cl)ccc1OCCCC(=O)N1CCCCC1	none
CCC(OC(=O)c1nsc(Cl)c1Cl)C(=O)NCc1cccs1 (stereo not given)	m5-HT2A agonist 26.9 | OPRM1 ag inactive | HTR2A ag conf inactive
